# Measurements taken from ChEMBL document CHEMBL3044889, “Synthesis and quantitative structure-activity relationship (QSAR) study of novel 4-acyloxypodophyllotoxin derivatives modified in the A and C rings as insecticidal agents” (2013).
# Experiments:
# Format in all cases: functional
# [1] = tested on: Mythimna separata; experiment: Insecticidal activity against pre-third-instar larvae of Mythimna separata (Oriental armyworm) assessed as corrected mortality rate at 1 mg/ml measured after 35 days by the leaf-dipping method; conditions: 840 h
# Outline: (§1)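 Test solutions 1 mg/mL in acetone; fresh wheat leaves dipped 3 s, air-dried indoors; acetone-only leaves as blank control. Ten larvae per dish fed treated leaves, topped up if consumed; untreated fresh leaves from 48 h until adult emergence. Held at 25 ± 2 °C, RH 65-80%, 12 h/12 h light/dark. Corrected mortality = (T − C) × 100/(1 − C).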
# [2] = tested on: Mythimna separata; experiment: Insecticidal activity against pre-third-instar larvae of Mythimna separata (Oriental armyworm) assessed as corrected mortality rate at 1 mg/ml measured after 20 days by the leaf-dipping method; conditions: 480 h; outline: as §1
# [3] = tested on: Mythimna separata; experiment: Insecticidal activity against pre-third-instar larvae of Mythimna separata (Oriental armyworm) assessed as corrected mortality rate at 1 mg/ml measured after 10 days by the leaf-dipping method; conditions: 240 h; outline: as §1
Compound,mortality at 1000 µg/mL [1] [%],mortality at 1000 µg/mL [2] [%],mortality at 1000 µg/mL [3] [%]
CCCC(=O)O[C@@H]1c2cc(OC)c(OC)cc2[C@@H](c2cc(OC)c(OC)c(OC)c2)[C@H]2C(=O)OC[C@@H]21,36.7,10,3.3
COc1cc([C@@H]2c3cc(OCc4ccccc4)c(OCc4ccccc4)cc3[C@@H](OC(=O)Cc3cccc4ccccc34)[C@H]3COC(=O)[C@H]23)cc(OC)c1OC,33.3,26.7,3.3
COc1cc2c(cc1OC)[C@H](OC(=O)c1ccc(C)cc1)[C@H]1COC(=O)[C@@H]1[C@@H]2c1cc(OC)c(OC)c(OC)c1,33.3,16.7,6.7
COc1cc([C@@H]2c3cc4c(cc3[C@H](O)[C@H]3COC(=O)[C@H]23)OCO4)cc(OC)c1OC [PODOFILOX],40,23.3,13.3
"COc1cc([C@@H]2c3cc(O)c(O)cc3[C@H](O)[C@H]3COC(=O)[C@H]23)cc(OC)c1OC [6,7-O,O-DEMETHYLENEPODOPHYLLOTOXIN]",23.3,6.7,0
CC(=O)O[C@@H]1C[C@H](O)[C@@]23CO[C@@H](O)[C@]1(C)[C@@H]2C[C@@H](O)[C@]1(C)[C@@H]3C(=O)[C@H](OC(C)=O)[C@@]2(C)[C@H](c3ccoc3)C[C@H]3O[C@]321 [TOOSENDANIN],50,20,10
COc1cc2c(cc1OC)[C@H](OC(=O)c1ccccc1)[C@H]1COC(=O)[C@@H]1[C@@H]2c1cc(OC)c(OC)c(OC)c1,36.7,26.7,10
"COc1cc2c(cc1OC)[C@@H](O)[C@H]1COC(=O)[C@@H]1[C@@H]2c1cc(OC)c(OC)c(OC)c1 [6,7-O,O-DEMETHYLENE-6,7-O,O-DIMETHYLEPIPODOPHYLLOTOXIN]",40,23.3,16.7
COc1cc2c(cc1OC)[C@@H](OC(=O)c1cccc([N+](=O)[O-])c1)[C@H]1COC(=O)[C@@H]1[C@@H]2c1cc(OC)c(OC)c(OC)c1,36.7,26.7,10
COc1cc2c(cc1OC)[C@H](OC(=O)Cc1ccccc1)[C@H]1COC(=O)[C@@H]1[C@@H]2c1cc(OC)c(OC)c(OC)c1,26.7,13.3,3.3
COc1cc([C@@H]2c3cc(OCc4ccccc4)c(OCc4ccccc4)cc3[C@@H](OC(=O)Cc3ccccc3)[C@H]3COC(=O)[C@H]23)cc(OC)c1OC,40,16.7,3.3
CCCCCC(=O)O[C@@H]1c2cc(OC)c(OC)cc2[C@@H](c2cc(OC)c(OC)c(OC)c2)[C@H]2C(=O)OC[C@@H]21,43.3,26.7,23.3
CCCC(=O)O[C@H]1c2cc(OC)c(OC)cc2[C@@H](c2cc(OC)c(OC)c(OC)c2)[C@H]2C(=O)OC[C@@H]21,33.3,20,6.7
COc1cc2c(cc1OC)[C@@H](OC(=O)Cc1ccccc1)[C@H]1COC(=O)[C@@H]1[C@@H]2c1cc(OC)c(OC)c(OC)c1,33.3,16.7,10
CCCCCC(=O)O[C@@H]1c2cc(OCc3ccccc3)c(OCc3ccccc3)cc2[C@@H](c2cc(OC)c(OC)c(OC)c2)[C@H]2C(=O)OC[C@@H]21,33.3,13.3,10
COc1cc2c(cc1OC)[C@@H](OC(=O)Cc1cccc3ccccc13)[C@H]1COC(=O)[C@@H]1[C@@H]2c1cc(OC)c(OC)c(OC)c1,50,20,13.3
COc1cc2c(cc1OC)[C@H](OC(C)=O)[C@H]1COC(=O)[C@@H]1[C@@H]2c1cc(OC)c(OC)c(OC)c1,36.7,23.3,10
"COc1cc2c(cc1OC)[C@H](O)[C@H]1COC(=O)[C@@H]1[C@@H]2c1cc(OC)c(OC)c(OC)c1 [6,7-O,O-DEMETHYLENE-6,7-O,O-DIMETHYLPODOPHYLLOTOXIN]",36.7,23.3,0
CCCCCCCC(=O)O[C@H]1c2cc(OC)c(OC)cc2[C@@H](c2cc(OC)c(OC)c(OC)c2)[C@H]2C(=O)OC[C@@H]21,53.3,30,10
COc1cc([C@@H]2c3cc(OCc4ccccc4)c(OCc4ccccc4)cc3[C@@H](OC(=O)c3cccc([N+](=O)[O-])c3)[C@H]3COC(=O)[C@H]23)cc(OC)c1OC,33.3,6.7,3.3
COc1cc2c(cc1OC)[C@H](OC(=O)c1cccc([N+](=O)[O-])c1)[C@H]1COC(=O)[C@@H]1[C@@H]2c1cc(OC)c(OC)c(OC)c1,36.7,16.7,3.3
COc1cc2c(cc1OC)[C@H](OC(=O)Cc1cccc3ccccc13)[C@H]1COC(=O)[C@@H]1[C@@H]2c1cc(OC)c(OC)c(OC)c1,60,26.7,10
CCCCCC(=O)O[C@H]1c2cc(OC)c(OC)cc2[C@@H](c2cc(OC)c(OC)c(OC)c2)[C@H]2C(=O)OC[C@@H]21,36.7,23.3,6.7
COc1cc2c(cc1OC)[C@H](OC(=O)CCl)[C@H]1COC(=O)[C@@H]1[C@@H]2c1cc(OC)c(OC)c(OC)c1,26.7,13.3,0
COc1cc2c(cc1OC)[C@H](OC(=O)c1ccc([N+](=O)[O-])cc1)[C@H]1COC(=O)[C@@H]1[C@@H]2c1cc(OC)c(OC)c(OC)c1,46.7,13.3,3.3
COc1cc2c(cc1OC)[C@H](OC(=O)c1cccc(Cl)c1)[C@H]1COC(=O)[C@@H]1[C@@H]2c1cc(OC)c(OC)c(OC)c1,50,23.3,3.3
"COc1cc([C@@H]2c3cc(OCc4ccccc4)c(OCc4ccccc4)cc3[C@H](O)[C@H]3COC(=O)[C@H]23)cc(OC)c1OC [6,7-O,O-DEMETHYLENE-6,7-O,O-DIBENZYLPODOPHYLLOTOXIN]",33.3,33.3,10
